Results published in ChEMBL document CHEMBL1125577, “Determination of dissociation constants of high affinity (pM) human renin inhibitors: application to analogues of ditekiren (U-71,038)” (J Med Chem, 1991).
Numbered stars: 1 amine (or outer) side, 2 acyl side, 3 side chain; on linkers, the order of the positions; unused ones are H or OH. Square brackets hold non-standard residues; d marks the D form. Peptide text beside a SMILES is read from it. * marks the point of attachment. ξ: configuration not given here. X1 = CC(C)C[C@H](N[*:1])[C@@H](O)C[C@H](C(=O)[*:2])C(C)C; X2 = OC[C@H]1O[C@@H](O)[C@H](N*)[C@H](O)[C@@H]1O; NH(2-picolyl-N-oxide) = [O-][n+]1ccccc1CN*; NMeH = CN[C@@H](Cc1c[nH]cn1)C(=O)O; NHCH2(2-pyridyl) = c1ccc(CN*)nc1; Ile(3ξ) = CCC(C)[C@H](N)C(=O)O; NHC(CH2OH)3 = OCC(CO)(CO)N*; Boc = CC(C)(C)OC(=O)*; CO = O=C([*:1])[*:2]

Key:
Renin [1] = target: T1, Renin (Homo sapiens, UniProt P00797); test: In vitro inhibition of human renin by radio-immuno assay of angiotensin I (ANG I)
T1 sequence (P00797 whole entry): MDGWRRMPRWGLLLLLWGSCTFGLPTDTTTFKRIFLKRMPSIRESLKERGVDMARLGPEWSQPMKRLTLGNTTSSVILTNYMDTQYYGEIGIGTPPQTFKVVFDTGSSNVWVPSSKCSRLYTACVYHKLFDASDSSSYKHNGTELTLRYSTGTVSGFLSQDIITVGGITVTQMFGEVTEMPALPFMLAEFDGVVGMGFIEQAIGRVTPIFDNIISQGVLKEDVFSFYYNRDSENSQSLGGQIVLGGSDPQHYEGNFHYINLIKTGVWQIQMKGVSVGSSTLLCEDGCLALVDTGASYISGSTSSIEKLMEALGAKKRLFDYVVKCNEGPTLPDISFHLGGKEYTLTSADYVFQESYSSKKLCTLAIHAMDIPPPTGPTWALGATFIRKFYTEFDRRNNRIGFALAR

Renin [2] = target: T1, Renin; test: In vitro inhibition constants using recombinant human renin assay
[3] = The dissociation constant determined by fluorescence displacement assay
Summary of the method: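 Unlabeled inhibitor (6.6 and 13 nM) then added for 2.5 h more, with fluorescence read before and after each addition. Kd fitted from predicted binding curves or numerical solution, as the mean of three duplicate determinations.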

| IC50 (Renin [1]) [nM] | Ki (Renin [2]) [nM] | Kd [3] [nM] | SMILES |
| --- | --- | --- | --- |
| 0.33 |  |  | CC[C@H](C)[C@H](NC(=O)[C@@H](C[C@H](O)[C@H](CC(C)C)NC(=O)[C@H](Cc1cnc[nH]1)N(C)C(=O)[C@H](Cc1ccccc1)NC(=O)[C@@H]1CCCN1C(=O)NC(CO)(CO)CO)C(C)C)C(=O)NCc1ccccn1 ({NHC(CH2OH)3-CO}-PF[NMeH][X1]I-{NHCH2(2-pyridyl)}) |
| 0.24 | 0.043 | 0.066 | CC[C@H](C)[C@H](NC(=O)[C@@H](C[C@H](O)[C@H](CC(C)C)NC(=O)[C@H](Cc1c[nH]cn1)NC(=O)[C@@H](Cc1ccccc1)NS(=O)(=O)c1cccc2c(N(C)C)cccc12)C(C)C)C(=O)NCc1ccccn1 |
|  |  | 0.131 | CC[C@H](C)[C@H](NC(=O)[C@@H](C[C@H](O)[C@H](CC(C)C)NC(=O)[C@H](Cc1c[nH]cn1)N(C)C(=O)[C@H](Cc1ccccc1)NC(=O)[C@@H]1CCCN1C(=O)OC(C)(C)C)C(C)C)C(=O)NCc1cccc[n+]1[O-] (Boc-PF[NMeH][X1]I-{NH(2-picolyl-N-oxide)}) |
| 1.1 |  | 0.434 | CC[C@H](C)[C@H](NC(=O)[C@@H](C[C@H](O)[C@H](CC(C)C)NC(=O)[C@H](Cc1c[nH]cn1)N(C)C(=O)[C@H](Cc1ccccc1)NC(=O)[C@@H]1CCCN1C(=O)N[C@@H]1[C@H](O)[C@H](O)[C@@H](CO)O[C@H]1O)C(C)C)C(=O)NCc1cccc[n+]1[O-] ({X2-CO}-PF[NMeH][X1]I-{NH(2-picolyl-N-oxide)}) |
| 0.33 |  |  | CC[C@H](C)[C@H](NC(=O)[C@@H](C[C@H](O)[C@H](CC(C)C)NC(=O)[C@H](Cc1cnc[nH]1)N(C)C(=O)[C@H](Cc1ccccc1)NC(=O)[C@@H]1CCCN1C(=O)OC(C)(C)C)C(C)C)C(=O)NCc1cccc[n+]1[O-] (Boc-PF[NMeH][X1]I-{NH(2-picolyl-N-oxide)}) |
| 0.26 | 0.04 | 0.04 | CC[C@H](C)[C@H](NC(=O)[C@@H](C[C@H](O)[C@H](CC(C)C)NC(=O)[C@H](Cc1c[nH]cn1)N(C)C(=O)[C@H](Cc1ccccc1)NC(=O)[C@@H]1CCCN1C(=O)OC(C)(C)C)C(C)C)C(=O)NCc1ccccn1 [DITEKIREN] |
|  |  | 0.111 | CC[C@H](C)[C@H](NC(=O)[C@@H](C[C@H](O)[C@H](CC(C)C)NC(=O)[C@H](Cc1c[nH]cn1)N(C)C(=O)[C@H](Cc1ccccc1)NC(=O)[C@@H]1CCCN1C(=O)NC(CO)(CO)CO)C(C)C)C(=O)NCc1ccccn1 ({NHC(CH2OH)3-CO}-PF[NMeH][X1]I-{NHCH2(2-pyridyl)}) |
| 0.26 |  | 0.044 | CC[C@H](C)[C@H](NC(=O)[C@@H](C[C@H](O)[C@H](CC(C)C)NC(=O)[C@H](Cc1c[nH]cn1)N(C)C(=O)[C@H](Cc1ccccc1)NC(=O)[C@@H]1CCCN1C(=O)OC(C)(C)C)C(C)C)C(=O)NC(CO)(CO)CO (Boc-PF[NMeH][X1]I-{NHC(CH2OH)3}) |
|  |  | 0.033 | CCC(C)[C@H](NC(=O)[C@@H](C[C@H](O)[C@H](CC(C)C)NC(=O)[C@H](Cc1c[nH]cn1)N(C)C(=O)[C@H](Cc1ccccc1)NC(=O)[C@@H]1CCCN1C(=O)NC(CO)(CO)CO)C(C)C)C(=O)NCc1cccc[n+]1[O-] (some centres not stated) ({NHC(CH2OH)3-CO}-PF[NMeH][X1][Ile(3ξ)]-{NH(2-picolyl-N-oxide)}) |
| 0.58 | 0.051 |  | CCC(C)[C@H](NC(=O)[C@@H](C[C@H](O)[C@H](CC(C)C)NC(=O)[C@H](Cc1cnc[nH]1)N(C)C(=O)[C@H](Cc1ccccc1)NC(=O)[C@@H]1CCCN1C(=O)NC(CO)(CO)CO)C(C)C)C(=O)NCc1cccc[n+]1[O-] (some centres not stated) ({NHC(CH2OH)3-CO}-PF[NMeH][X1][Ile(3ξ)]-{NH(2-picolyl-N-oxide)}) |
